# Assay results gathered from unrelated publications.
# Protocols differ between the studies behind these lines.
# Mode: inhibitor
# rep main protease: Replicase polyprotein 1ab, main protease (rep, Severe acute respiratory syndrome coronavirus 2, UniProt P0DTD1)
# rep papain-like protease: Replicase polyprotein 1ab, papain-like protease (rep, Severe acute respiratory syndrome coronavirus 2, UniProt P0DTD1)
Compound,target,test,system,conditions,inhibition [%]
O=C(O)c1cc(O)c2c(c1)[C@H]([C@H]1c3cc(C(=O)O)cc(O)c3C(=O)c3c(O[C@@H]4O[C@H](CO)[C@@H](O)[C@H](O)[C@H]4O)cccc31)c1cccc(O[C@@H]3O[C@H](CO)[C@@H](O)[C@H](O)[C@H]3O)c1C2=O,rep main protease,enzyme activity,,20 µM,100
Cn1c(C(=O)Nc2ccc3c(c2)OCCO3)cc2c(=O)n3ccccc3nc21,rep main protease,enzyme activity,,100 µM,71
O=c1c(O)c(-c2cc(O)c(O)c(O)c2)oc2cc(O)ccc12,rep main protease,enzyme activity,,10 µM,62.5
O=C(NC[C@H](NC(=O)c1cn[nH]c1-c1ccccn1)c1ccc2ccccc2c1)c1cn[nH]c1,rep main protease,enzyme activity,,5 µM,10.7
N#CC(c1ccc2c(c1)OCO2)N(Cc1ccccc1)C(=O)c1sc2ccccc2c1Cl (stereo not drawn),rep main protease,enzyme activity,,20 µM,8.09
Cc1cccn2c(=O)c3cc(C(=O)Nc4ccc(N(C)C)cc4)n(C)c3nc12,rep main protease,enzyme activity,,1 µM,3.5
CN(C)C(=O)COC(=O)Cc1ccc(OC(=O)c2ccc(NC(=N)N)cc2)cc1,rep main protease,enzyme activity,,10 µM,6
C[C@@H]1O[C@@H](O[C@@H]2[C@@H](O)[C@H](OCCc3ccc(O)c(O)c3)O[C@H](CO)[C@H]2OC(=O)/C=C/c2ccc(O)c(O)c2)[C@H](O)[C@H](O)[C@H]1O,rep main protease,enzyme activity,,100 µM,97
O=C(Oc1cc([N+](=O)[O-])ccc1F)c1cccc2[nH]ccc12,rep main protease,"enzyme activity, fluorescence",,"10 µM, pH 7.2",2
COc1ccc(OC)c2c1C(=O)C=CC2=O,rep main protease,enzyme activity,,1 µM,75.1
CCn1nc2n(Cc3ccc(F)cc3)c(=O)c3nn(C)cc3n2c1=O,rep main protease,enzyme activity,,20 µM,15.5
O=C(O)[C@H]1O[C@@H](Oc2cc3oc(-c4ccc(O)cc4)cc(=O)c3c(O)c2O)[C@H](O)[C@@H](O)[C@@H]1O,rep main protease,enzyme activity,,10 µM,18.9
COc1c(-c2ccc(O)c(CC=C(C)C)c2)oc2cc(O)cc(O)c2c1=O,rep main protease,enzyme activity,,8 µM,16.9
O=C(O)c1ccc(O)c(O)c1,rep main protease,"enzyme activity, FRET",,"10 µM, 10 min",< 25
COc1cccc2c1C(=O)C(C(C)=O)=CC2=O,rep main protease,enzyme activity,,10 µM,96.1
Oc1cc2c(cc1O)[C@H]1c3ccccc3CN[C@@H]1CC2 (racemic),rep main protease,enzyme activity,,20 µM,-15.1
COCOc1cc(C)cc2c1C(=O)C=CC2=O,rep main protease,enzyme activity,,1 µM,4.6
C[C@@H]1O[C@@H](OC[C@H]2O[C@@H](OCCc3ccc(O)c(O)c3)[C@H](OC(=O)/C=C/c3ccc(O)c(O)c3)[C@@H](O)[C@@H]2O)[C@H](O)[C@H](O)[C@H]1O,rep main protease,enzyme activity,,10 µM,61.7
CCC(=O)Oc1cccc2c1C(=O)C=CC2=O,rep main protease,enzyme activity,,10 µM,102
Cc1cc(O)c2c(=O)c3c(O)cc(O)c4c5c(O)cc(O)c6c(=O)c7c(O)cc(C)c8c1c2c(c34)c(c78)c65,rep main protease,enzyme activity,,20 µM,31.5
O=C(O)[C@]1(O)C[C@@H](O)[C@@H](O)[C@H](O)C1,rep main protease,"enzyme activity, FRET",,"10 µM, 10 min",< 25
O=c1c(O)c(-c2ccc(O)cc2)oc2cc(O)cc(O)c12,rep main protease,enzyme activity,,20 µM,12
CC(=O)N[C@H](CCCCN)C(=O)N[C@H](Cc1c[nH]c2ccccc12)C(=O)N[C@H](CO)C(=O)N[C@H](Cc1ccc(O)cc1)C(=O)N[C@H](CCC(N)=O)C(=O)N1CCC[C@@H]1C(=O)N[C@@H](C(=O)N[C@H](Cc1c[nH]c2ccccc12)C(=O)N[C@H](CC(=O)O)C(=O)N[C@H](Cc1c[nH]c2ccccc12)C(=O)N[C@@H](C(=O)N[C@H](Cc1c[nH]c2ccccc12)C(=O)N[C@H](CO)C(=O)N[C@H](CCC(=O)O)C(=O)N[C@H](Cc1c[nH]cn1)C(=O)N[C@H](C)C(=O)N[C@H](CCCNC(=N)N)C(N)=O)[C@H](C)O)[C@H](C)O,rep main protease,"enzyme activity, fluorescence",,140 µM,100
CCOC(=O)COc1cc(C)cc2c1C(=O)C=CC2=O,rep main protease,enzyme activity,,10 µM,97.5
Clc1nc2ccccc2cc1/C=N\c1ccc(-c2nc3ccccc3[nH]2)cc1,rep papain-like protease,enzyme activity,,100 µM,25.3
CC(=O)Nc1ccc(C2NN=C(c3ccc(C(F)(F)F)cn3)N2)cc1 (stereo not drawn),rep main protease,enzyme activity,,20 µM,4.63
Cc1ncc(/C=C\C(=O)N2C[C@@H](NC(=O)c3ccc[nH]c3=O)CC3(CCOCC3)C2)c(=O)[nH]1,rep main protease,enzyme activity,,5 µM,15.5
COc1ccc2nc(Cl)c(/C=N/c3ccc(-c4nc5ccccc5[nH]4)cc3)cc2c1,rep papain-like protease,enzyme activity,,10 µM,2.1
O=C(CCc1ccccc1)Nc1ccc2c(c1)C(=O)OC2,rep main protease,enzyme activity,,20 µM,-0.804
COc1cc(C[C@@H](C)[C@@H](C)Cc2cc(O)c(OC)c(OC)c2)cc(O)c1OC,rep main protease,"enzyme activity, FRET",,8 µM,58
O=C1C=CC(=O)c2c(O)cccc21,rep main protease,enzyme activity,,0.1 µM,20.3
c1cc(CN2CCCNCCNCCCNCC2)ccc1CN1CCCNCCNCCCNCC1,rep main protease,enzyme activity in cells,HEK-293T,20 µM,-0.49
Cc1cc(NC(=O)c2cc3c(=O)n4cccc(C)c4nc3n2C)ccc1Br,rep main protease,enzyme activity,,10 µM,30
CC(C)C[C@H](NC(=O)OCc1ccccc1)C(=O)N(C)N(C#N)CCC(N)=O,rep main protease,"enzyme activity, fluorescence",,"50 µM, pH 7.2",100
Cc1ccc(NC(=O)c2cc3c(=O)n4cccc(C)c4nc3n2C)cc1Cl,rep main protease,enzyme activity,,1 mM,75
Cc1cc(O)c2c(c1)C(=O)C=CC2=O,rep main protease,enzyme activity,,10 µM,103
O=C(/C=C/c1ccc(O)c(O)c1)O[C@@H]1C[C@](O)(C(=O)O)C[C@@H](O)[C@H]1O,rep main protease,"enzyme activity, FRET",,"10 µM, 10 min",< 25
O=c1n(-c2ccc(F)cc2)nc2n1CCCN2,rep main protease,enzyme activity,,20 µM,10.2
CC1=CC(=O)c2c(O)cccc2C1=O,rep main protease,enzyme activity,,10 µM,7.7
COc1cc([C@H]2OC[C@H]3[C@@H]2CO[C@H]3c2ccc(OC)c(OC)c2)ccc1O,rep papain-like protease,enzyme activity,,50 µM,8.5
COc1cc(CC(C)NCc2cc(NC(=O)c3ccccn3)cc(C(=O)N(C)C)c2)ccc1O (stereo not drawn),rep main protease,enzyme activity,,100 µg/mL,5.47
CCc1ccc(NC(=O)c2cc3c(=O)n4ccccc4nc3n2C)cc1,rep main protease,enzyme activity,,1 µM,11
O=C(Oc1cncc(Cl)c1)c1cc2cc(Cl)ccc2[nH]1,rep main protease,"enzyme activity, fluorescence",,"10 µM, pH 7.2",100
Cn1c(C(=O)Nc2ccc(Cl)cc2)cc2c(=O)n3ccccc3nc21,rep main protease,enzyme activity,,1 µM,7.4
C/N=c1\nc(-c2ccccc2)n(-c2ccccc2)s1,rep main protease,enzyme activity,,1 µM,96.3
Cc1ccc2nc(Cl)c(/C=N/c3cccc([N+](=O)[O-])c3)cc2c1,rep papain-like protease,enzyme activity,,100 µM,21.7
O=c1cc(-c2ccc(O)cc2)oc2cc(O)c(O)c(O)c12,rep main protease,enzyme activity,,10 µM,90.7
O=C(Oc1cc(Cl)cc([N+](=O)[O-])c1)c1cccc2[nH]ccc12,rep main protease,"enzyme activity, fluorescence",,"10 µM, pH 7.2",1
CC1=C2CC(C(=O)N[C@@H]3CN(C(=O)c4cc5ccccc5o4)Cc4nccn4C3)=CN=C2NN1,rep main protease,enzyme activity,,5 µM,11.3
Clc1nc2ccccc2cc1/C=N\c1ccc(Br)nc1,rep papain-like protease,enzyme activity,,100 µM,6.2
O=C(/C=C/c1ccc(O)c(O)c1)OC1CC(OC(=O)/C=C/c2ccc(O)c(O)c2)(C(=O)O)CC(O)C1O (stereo not drawn),rep main protease,enzyme activity,,100 µM,87.3
